Test results published in ChEMBL document CHEMBL1138784, “Rational design, synthesis, and biological evaluation of bis(pyrimido[5,6,1-de]acridines) and bis(pyrazolo[3,4,5-kl]acridine-5-carboxamides) as new anticancer agents” (J Med Chem, 2004).

Experiments:
MCF7 [1] = assay: Percent growth of breast MCF-7 cell line was determined at 10e-5 M concentration after 48 hr of exposing; assay type: functional, Homo sapiens
LoVo [2] = assay: Cytotoxicity against doxorubicin resistant LoVo cell line was determined against 144 hrs; assay type: functional, cell-based; settings: Homo sapiens
How it was run: (§1)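 MTT assay on doxorubicin-sensitive LoVo and resistant LoVo/Dx cells, 24 h preincubation, then 1 h or 144 h drug exposure at 37 °C, 5% CO2. IC50 in nM. Resistance index is IC50 on LoVo/Dx divided by IC50 on LoVo.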

SNB-19 [3] = assay: Percent growth of CNS SNB-19 cell line was determined at 10e-8 M concentration after 48 hr of exposing; assay type: functional, Homo sapiens
How it was run: (§2)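 NCI sulforhodamine B screen. Cells seeded by growth rate, 24 h drug-free, then 48 h exposure to 10^-8, 10^-6 or 10^-5 M. Protein-stain optical density expressed as percent growth relative to untreated control (100%); negative values indicate cell kill.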

[4] = Cytotoxicity against human H460M cancer cell line was determined after 1 hr; assay type: cell-based; settings: Cancer cell lines
How it was run: (§3)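 MTT colorimetric assay. Cells seeded by growth characteristics and preincubated 24 h, then exposed to drug for 1 h or 144 h at 37 °C, 5% CO2. H460M, MKN45 and PC-3 were grown in RPMI 1640 with 10% FCS. HCT116 was grown in D-MEM with 10% FBS and 2 mM glutamine.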

MCF7 [5] = assay: Percent growth of breast MCF-7 cell line was determined at 10e-6 M concentration after 48 h of exposing; assay type: functional, Homo sapiens
Nucleic Acid = assay: Binding site preference is determined as the ratio of Poly (dA-dT)2 to Poly (dG-dC)2; assay type: nucleic-acid assay
How it was run: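 Ethidium displacement fluorometry at pH 7.0 (10 mM Na2HPO4, 10 mM NaH2PO4, 1 mM EDTA) with 1.26 μM ethidium bromide and 1 μM [poly(dA-dT)]2 or [poly(dG-dC)]2, 20 °C. Ex 546 nm, em 595 nm, drug added serially from a DMSO stock. Preference taken from the [AT]/[GC] ratio of C50 values, counted significant only below 0.7 or above 1.3.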

SNB-19 [6] = assay: Percent growth of CNS SNB-19 cell line was determined at 10e-6 M concentration after 48 hr of exposing; assay type: functional, Homo sapiens; how it was run: as §2
NCI-H460 [7] = assay: Percent growth of lung NCI-H460 cell line was determined at 10e-5 M concentration after 48 hr of exposing; assay type: functional, Homo sapiens; how it was run: as §2
DU-145 [8] = assay: Percent growth of prostate DU-145 cell line was determined at 10e-8 M concentration after 48 h of exposing; assay type: functional, Homo sapiens
MKN-45 = assay: Cytotoxicity against human MKN45 cancer cell line was determined after 144 hr; assay type: functional, cell-based; settings: MKN-45, 144 h; how it was run: as §3
[9] = Cytotoxicity against human MKN45 cancer cell line was determined after 1 hr; assay type: cell-based; settings: Cancer cell lines; how it was run: as §3
SNB-19 [10] = assay: Percent growth of CNS SNB-19 cell line was determined at 10e-5 M concentration after 48 hr of exposing; assay type: functional, Homo sapiens; how it was run: as §2
[11] = Percent growth of melanoma LOX IMV1 cell line was determined at 10e-8 M concentration after 48 hr of exposing; assay type: functional, Homo sapiens; how it was run: as §2
OVCAR-4 [12] = assay: Percent growth of ovarian OVCAR-4 cell line was determined at 10e-6 M concentration after 48 hr of exposing; assay type: functional, Homo sapiens; how it was run: as §2
MOLT-4 [13] = assay: Percent growth of leukemia MOLT-4 cell line was determined at 10e-8 M concentration after 48 hr of exposing; assay type: functional, Homo sapiens; how it was run: as §2
PC-3 = assay: Cytotoxicity against human PC3 cancer cell line was determined after 144 hr; assay type: functional, cell-based; settings: PC-3, 144 h; how it was run: as §3
[14] = Cytotoxicity against doxorubicin resistant LoVo cell line was determined against 1 hour; assay type: cell-based; settings: Homo sapiens; how it was run: as §1
[15] = Percent growth of melanoma LOX IMV1 cell line was determined at 10e-6 M concentration after 48 hr of exposing; assay type: functional, Homo sapiens; how it was run: as §2
786-0 [16] = assay: Percent growth of renal 786-O cell line was determined at 10e-8 M concentration after 48 h of exposing; assay type: functional, Homo sapiens; how it was run: as §2
[17] = Cytotoxicity against human PC3 cancer cell line was determined after 1 hr; assay type: cell-based; settings: Cancer cell lines; how it was run: as §3
786-0 [18] = assay: Percent growth of renal 786-O cell line was determined at 10e-6 M concentration after 48 h of exposing; assay type: functional, Homo sapiens; how it was run: as §2
HCT-116 = assay: Cytotoxicity against human HCT116 cancer cell line was determined after 144 hr; assay type: functional, cell-based; settings: HCT-116, 144 h; how it was run: as §3
MCF7 [19] = assay: Percent growth of breast MCF-7 cell line was determined at 10e-8 M concentration after 48 hr of exposing; assay type: functional, Homo sapiens
DU-145 [20] = assay: Percent growth of prostate DU-145 cell line was determined at 10e-6 M concentration after 48 hr of exposing; assay type: functional, Homo sapiens
SW-620 [21] = assay: Percent growth of colon SW-620 cell line was determined at 10e-8 M concentration after 48 hr of exposing; assay type: functional, Homo sapiens; how it was run: as §2
DU-145 [22] = assay: Percent growth of prostate DU-145 cell line was determined at 10e-5 M concentration after 48 hr of exposing; assay type: functional, Homo sapiens
SW-620 [23] = assay: Percent growth of colon SW-620 cell line was determined at 10e-6 M concentration after 48 hr of exposing; assay type: functional, Homo sapiens; how it was run: as §2
OVCAR-4 [24] = assay: Percent growth of ovarian OVCAR-4 cell line was determined at 10e-8 M concentration after 48 hr of exposing; assay type: functional, Homo sapiens; how it was run: as §2
[25] = Cytotoxicity against human H460M cancer cell line was determined after 144 hr; assay type: functional, cell-based; settings: Cancer cell lines; how it was run: as §3
HT-29 = assay: Cytotoxicity is determined as the concentration required to inhibit the growth of human colon adenocarcinoma (HT-29) cell line; assay type: functional, cell-based
[26] = Percent growth of melanoma LOX IMV1 cell line was determined at 10e-5 M concentration after 48 hr of exposing; assay type: functional, Homo sapiens; how it was run: as §2
MOLT-4 [27] = assay: Percent growth of leukemia MOLT-4 cell line was determined at 10e-5 M concentration after 48 hr of exposing; assay type: functional, Homo sapiens; how it was run: as §2
MOLT-4 [28] = assay: Percent growth of leukemia MOLT-4 cell line was determined at 10e-6 M concentration after 48 h of exposing; assay type: functional, Homo sapiens; how it was run: as §2
LoVo [29] = assay: Cytotoxicity against human LoVo cancer cell line was determined after 144 hr; assay type: functional, cell-based; how it was run: as §1
OVCAR-4 [30] = assay: Percent growth of ovarian OVCAR-4 cell line was determined at 10e-5 M concentration after 48 hr of exposing; assay type: functional, Homo sapiens; how it was run: as §2
[31] = Cytotoxicity against human LoVo cancer cell line was determined after 1 hr; assay type: cell-based; how it was run: as §1
SW-620 [32] = assay: Percent growth of colon SW-620 cell line was determined at 10e-5 M concentration after 48 hr of exposing; assay type: functional, Homo sapiens; how it was run: as §2
786-0 [33] = assay: Percent growth of renal 786-O cell line was determined at 10e-5 M concentration after 48 hr of exposing; assay type: functional, Homo sapiens; how it was run: as §2
LoVo [34] = assay: Ratio of IC50 against sensitive LoVo cell line and that of doxorubicin resistance LoVo cell line was determined after 1 hr exposure; assay type: functional, Homo sapiens
NCI-H460 [35] = assay: Percent growth of lung NCI-H460 cell line was determined at 10e-8 M concentration after 48 hr of exposing; assay type: functional, Homo sapiens; how it was run: as §2
[36] = Cytotoxicity against human HCT116 cancer cell line was determined after 1 hr; assay type: cell-based; settings: HCT-116, 1 h; how it was run: as §3
NCI-H460 [37] = assay: Percent growth of lung NCI-H460 cell line was determined at 10e-6 M concentration after 48 hr of exposing; assay type: functional, Homo sapiens; how it was run: as §2

For `CN(C)CCn1c(=O)c2ccc(NCCCN(C)CCCNc3ccc4c(=O)n(CCN(C)C)c(=O)n5c6ccc([N+](=O)[O-])cc6c(=O)c3c45)c3c(=O)c4cc([N+](=O)[O-])ccc4n(c1=O)c23`, the Growth (MCF7 [1]) was -55%, the IC50 (LoVo [2]) was 67 nM and the Growth (SNB-19 [3]) was 37%. The IC50 [4] was 0.93 nM, the Growth (MCF7 [5]) was -2% and the Binding site preference (Nucleic Acid) was 2.4. It also gave a Growth (SNB-19 [6]) of -25%, a Growth (NCI-H460 [7]) of -60% and a Growth (DU-145 [8]) of 35%. It also gave an IC50 (MKN-45) of 0.29 nM, an IC50 [9] of 1.3 nM and a Growth (SNB-19 [10]) of -66%. For the same compound, the Growth [11] was 16%, the Growth (OVCAR-4 [12]) was -54% and the Growth (MOLT-4 [13]) was -2%. The IC50 (PC-3) was 4.5 nM, the IC50 [14] was 380 nM and the Growth [15] was -56%. It also gave a Growth (786-0 [16]) of 33%, an IC50 [17] of 11 nM and a Growth (786-0 [18]) of -4%. It also gave an IC50 (HCT-116) of 1.1 nM, a Growth (MCF7 [19]) of 21% and a Growth (DU-145 [20]) of -13%. For the same compound, the Growth (SW-620 [21]) was 42%, the Growth (DU-145 [22]) was -83% and the Growth (SW-620 [23]) was 5%. It also gave a Growth (OVCAR-4 [24]) of 31%, an IC50 [25] of 0.19 nM and an IC50 (HT-29) of under 0.1 nM. It also gave a Growth [26] of -69%, a Growth (MOLT-4 [27]) of -50% and a Growth (MOLT-4 [28]) of -31%. The IC50 (LoVo [29]) was 7.6 nM, the Growth (OVCAR-4 [30]) was -65% and the IC50 [31] was 42 nM. For the same compound, the Growth (SW-620 [32]) was -16%, the Growth (786-0 [33]) was -63% and the Resistance index (LoVo [34]) was 9. For the same compound, the Growth (NCI-H460 [35]) was 10%, the IC50 [36] was 2.9 nM and the Growth (NCI-H460 [37]) was -36%.
`COc1ccc2c(c1)-c1nn(CCN(C)C)c3ccc(C(=O)NCCCN(C)CCCNC(=O)c4ccc5c6c(c7cc(OC)ccc7nc46)NN5CCN(C)C)c(c13)N2` showed a Growth (MCF7 [1]) of -18%, an IC50 (LoVo [2]) of 290 nM and a Growth (SNB-19 [3]) of 47%. For the same compound, the IC50 [4] was 26 nM, the Growth (MCF7 [5]) was 7% and the Binding site preference (Nucleic Acid) was 5.5. The Growth (SNB-19 [6]) was 0%, the Growth (NCI-H460 [7]) was -58% and the Growth (DU-145 [8]) was 70%. The IC50 (MKN-45) was 13 nM, the IC50 [9] was 51 nM and the Growth (SNB-19 [10]) was -37%. The Growth [11] was 46%, the Growth (OVCAR-4 [12]) was -5% and the Growth (MOLT-4 [13]) was 19%. For the same compound, the IC50 (PC-3) was 39 nM, the IC50 [14] was 3100 nM and the Growth [15] was 3%. The Growth (786-0 [16]) was 53%, the IC50 [17] was over 100 nM and the Growth (786-0 [18]) was 11%. It also gave an IC50 (HCT-116) of 43 nM, a Growth (MCF7 [19]) of 66% and a Growth (DU-145 [20]) of -8%. It also gave a Growth (SW-620 [21]) of 44%, a Growth (DU-145 [22]) of -21% and a Growth (SW-620 [23]) of 3%. It also gave a Growth (OVCAR-4 [24]) of 71%, an IC50 [25] of 4.3 nM and an IC50 (HT-29) of 3 nM. The Growth [26] was -80%, the Growth (MOLT-4 [27]) was -28% and the Growth (MOLT-4 [28]) was -28%. It also gave an IC50 (LoVo [29]) of 5.1 nM, a Growth (OVCAR-4 [30]) of -54% and an IC50 [31] of 53 nM. It also gave a Growth (SW-620 [32]) of -39%, a Growth (786-0 [33]) of -33% and a Resistance index (LoVo [34]) of 58. The Growth (NCI-H460 [35]) was 23%, the IC50 [36] was 120 nM and the Growth (NCI-H460 [37]) was 3%.
